Source: ChEMBL document CHEMBL1151705, “Novel azalides derived from 16-membered macrolides. Part II: Isolation of the linear 9-formylcarboxylic acid and its sequential macrocyclization with an amino alcohol or an azidoamine” (2008)
≈ marks a conversion by molar mass, not a printed value.

Columns and labels:
Assay type in all cases: functional
Staphylococcus aureus [1] = assay: Antimicrobial activity against drug-susceptible Staphylococcus aureus 3 after 20 hrs by agar dilution method; settings: Staphylococcus aureus, 20 h; read-out: MIC
Procedure, shortened: (§1)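 Agar dilution MIC. S. aureus seed culture was grown in sensitivity test broth. Cell suspension (about 10⁶ CFU/ml) was inoculated onto sensitivity disk agar with 5% horse blood and incubated at 37 °C for 20 h. MIC was the lowest drug concentration that prevented visible growth.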

Haemophilus influenzae [2] = assay: Antimicrobial activity against drug-susceptible Haemophilus influenzae 4 after 20 hrs by agar dilution method; settings: Haemophilus influenzae, 20 h; read-out: MIC
Procedure, shortened: (§2)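 Streptococci, H. influenzae and M. catarrhalis were precultured on blood agar plates. Suspensions of about 10⁶ CFU/ml were inoculated onto sensitivity disk agar supplemented with 5% horse blood and incubated at 37 °C for 20 h. MIC was read as the lowest drug concentration with no visible growth.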

Haemophilus influenzae [3] = assay: Antimicrobial activity against drug-susceptible Haemophilus influenzae 1 after 20 hrs by agar dilution method; settings: Haemophilus influenzae, 20 h; read-out: MIC; procedure, shortened: as §2
Staphylococcus aureus [4] = assay: Antimicrobial activity against Staphylococcus aureus 6 expressing inducible ermB after 20 hrs by agar dilution method; procedure, shortened: as §1
Streptococcus pyogenes [5] = assay: Antimicrobial activity against Streptococcus pyogenes 3 expressing mefA after 20 hrs by agar dilution method; settings: Streptococcus pyogenes, 20 h; read-out: MIC; procedure, shortened: as §2
Streptococcus pneumoniae [6] = assay: Antimicrobial activity against Streptococcus pneumoniae 9 expressing mefA after 20 hrs by agar dilution method; settings: Streptococcus pneumoniae, 20 h; read-out: MIC; procedure, shortened: as §2
Haemophilus influenzae [7] = assay: Antimicrobial activity against drug-susceptible Haemophilus influenzae 3 after 20 hrs by agar dilution method; settings: Haemophilus influenzae, 20 h; read-out: MIC; procedure, shortened: as §2
Moraxella catarrhalis [8] = assay: Antimicrobial activity against drug-susceptible Moraxella catarrhalis 2 after 20 hrs by agar dilution method; settings: Moraxella catarrhalis, 20 h; read-out: MIC; procedure, shortened: as §2
Staphylococcus aureus [9] = assay: Antimicrobial activity against drug-susceptible Staphylococcus aureus 2 after 20 hrs by agar dilution method; settings: Staphylococcus aureus, 20 h; read-out: MIC; procedure, shortened: as §1
Streptococcus pneumoniae [10] = assay: Antimicrobial activity against drug-susceptible Streptococcus pneumoniae 2 after 20 hrs by agar dilution method; settings: Streptococcus pneumoniae, 20 h; read-out: MIC; procedure, shortened: as §2
Streptococcus pneumoniae [11] = assay: Antimicrobial activity against drug-susceptible Streptococcus pneumoniae DP1 Type1 after 20 hrs by agar dilution method; settings: Streptococcus pneumoniae, 20 h; read-out: MIC; procedure, shortened: as §2
Streptococcus pyogenes [12] = assay: Antimicrobial activity against drug-susceptible Streptococcus pyogenes 1 after 20 hrs by agar dilution method; settings: Streptococcus pyogenes, 20 h; read-out: MIC; procedure, shortened: as §2
Haemophilus influenzae [13] = assay: Antimicrobial activity against drug-susceptible Haemophilus influenzae 2 after 20 hrs by agar dilution method; settings: Haemophilus influenzae, 20 h; read-out: MIC; procedure, shortened: as §2
Streptococcus pneumoniae [14] = assay: Antimicrobial activity against Streptococcus pneumoniae 4 constitutively expressing ermB after 20 hrs by agar dilution method; settings: Streptococcus pneumoniae, 20 h; read-out: MIC; procedure, shortened: as §2
Moraxella catarrhalis [15] = assay: Antimicrobial activity against drug-susceptible Moraxella catarrhalis 1 after 20 hrs by agar dilution method; settings: Moraxella catarrhalis, 20 h; read-out: MIC; procedure, shortened: as §2
Streptococcus pyogenes [16] = assay: Antimicrobial activity against Streptococcus pyogenes 2 constitutively expressing ermB after 20 hrs by agar dilution method; procedure, shortened: as §2
Streptococcus pneumoniae [17] = assay: Antimicrobial activity against Streptococcus pneumoniae 7 expressing inducible ermB after 20 hrs by agar dilution method; settings: Streptococcus pneumoniae, 20 h; read-out: MIC; procedure, shortened: as §2
Streptococcus pneumoniae [18] = assay: Antimicrobial activity against Streptococcus pneumoniae 10 expressing mefA after 20 hrs by agar dilution method; settings: Streptococcus pneumoniae, 20 h; read-out: MIC; procedure, shortened: as §2
Streptococcus pneumoniae [19] = assay: Antimicrobial activity against Streptococcus pneumoniae 5 constitutively expressing ermB/mefA after 20 hrs by agar dilution method; settings: Streptococcus pneumoniae, 20 h; read-out: MIC; procedure, shortened: as §2
Staphylococcus aureus [20] = assay: Antimicrobial activity against Staphylococcus aureus 4 constitutively expressing ermA after 20 hrs by agar dilution method; procedure, shortened: as §1
Streptococcus pneumoniae [21] = assay: Antimicrobial activity against Streptococcus pneumoniae 6 constitutively expressing ermB after 20 hrs by agar dilution method; settings: Streptococcus pneumoniae, 20 h; read-out: MIC; procedure, shortened: as §2
Streptococcus pneumoniae [22] = assay: Antimicrobial activity against drug-susceptible Streptococcus pneumoniae 3 after 20 hrs by agar dilution method; settings: Streptococcus pneumoniae, 20 h; read-out: MIC; procedure, shortened: as §2
Staphylococcus aureus [23] = assay: Antimicrobial activity against drug-susceptible Staphylococcus aureus 209P JC-1 after 20 hrs by agar dilution method; settings: Staphylococcus aureus, 209P, 20 h; read-out: MIC; procedure, shortened: as §1
Streptococcus pneumoniae [24] = assay: Antimicrobial activity against Streptococcus pneumoniae 8 expressing inducible ermB after 20 hrs by agar dilution method; settings: Streptococcus pneumoniae, 20 h; read-out: MIC; procedure, shortened: as §2
Staphylococcus aureus [25] = assay: Antimicrobial activity against Staphylococcus aureus 5 expressing inducible ermB after 20 hrs by agar dilution method; settings: Staphylococcus aureus, 20 h; read-out: MIC; procedure, shortened: as §1

| Compound | MIC (Staphylococcus aureus [1]) [µg/mL] | MIC (Haemophilus influenzae [2]) [µg/mL] | MIC (Haemophilus influenzae [3]) [µg/mL] | MIC (Staphylococcus aureus [4]) [µg/mL] | MIC (Streptococcus pyogenes [5]) [µg/mL] | MIC (Streptococcus pneumoniae [6]) [µg/mL] | MIC (Haemophilus influenzae [7]) [µg/mL] | MIC (Moraxella catarrhalis [8]) [µg/mL] | MIC (Staphylococcus aureus [9]) [µg/mL] | MIC (Streptococcus pneumoniae [10]) [µg/mL] | MIC (Streptococcus pneumoniae [11]) [µg/mL] | MIC (Streptococcus pyogenes [12]) [µg/mL] | MIC (Haemophilus influenzae [13]) [µg/mL] | MIC (Streptococcus pneumoniae [14]) [µg/mL] | MIC (Moraxella catarrhalis [15]) [µg/mL] | MIC (Streptococcus pyogenes [16]) [µg/mL] | MIC (Streptococcus pneumoniae [17]) [µg/mL] | MIC (Streptococcus pneumoniae [18]) [µg/mL] | MIC (Streptococcus pneumoniae [19]) [µg/mL] | MIC (Staphylococcus aureus [20]) [µg/mL] | other results |
| --- | --- | --- | --- | --- | --- | --- | --- | --- | --- | --- | --- | --- | --- | --- | --- | --- | --- | --- | --- | --- | --- |
| CCOC(=O)[C@H]1[C@H](C)O[C@@H](O[C@H]2[C@H](N(C)C)[C@@H](O)[C@H](O[C@H]3[C@@H](CC=O)C[C@@H](C)[C@@H](O)CN(C)CC(/C=C/Cc4cccc5cccnc45)CCOC(=O)C[C@@H](OC(=O)CC)[C@@H]3OC)O[C@@H]2C)C[C@]1(C)O (stereo not given in full) | 0.25 (≈ 0.253 µM) | 8 (≈ 8.11 µM) | 32 (≈ 32.4 µM) | 0.5 (≈ 0.507 µM) | 0.25 (≈ 0.253 µM) | 0.03 (≈ 0.0304 µM) | 8 (≈ 8.11 µM) | 2 (≈ 2.03 µM) | 0.5 (≈ 0.507 µM) | 0.015 (≈ 0.0152 µM) | 0.015 (≈ 0.0152 µM) | 0.06 (≈ 0.0608 µM) | 2 (≈ 2.03 µM) | 128 (≈ 130 µM) | 1 (≈ 1.01 µM) | > 128 | 8 (≈ 8.11 µM) | 0.03 (≈ 0.0304 µM) | 128 (≈ 130 µM) | > 128 | MIC (Streptococcus pneumoniae [21]): 128 µg/mL (≈ 130 µM); MIC (Streptococcus pneumoniae [22]): 0.015 µg/mL (≈ 0.0152 µM); MIC (Staphylococcus aureus [23]): 0.25 µg/mL (≈ 0.253 µM); MIC (Streptococcus pneumoniae [24]): 8 µg/mL (≈ 8.11 µM); MIC (Staphylococcus aureus [25]): 0.25 µg/mL (≈ 0.253 µM) |
| CCOC(=O)[C@H]1[C@H](C)O[C@@H](O[C@H]2[C@H](N(C)C)[C@@H](O)[C@H](O[C@H]3[C@@H](CC=O)C[C@@H](C)[C@@H](O)CN(C)CC(/C=C\Cc4cnc5ccccc5c4)CCOC(=O)C[C@@H](OC(=O)CC)[C@@H]3OC)O[C@@H]2C)C[C@@]1(C)O (stereo not given in full) | 0.25 (≈ 0.253 µM) | 16 (≈ 16.2 µM) | > 64 | 1 (≈ 1.01 µM) | 0.5 (≈ 0.507 µM) | 0.13 (≈ 0.132 µM) | 16 (≈ 16.2 µM) | 2 (≈ 2.03 µM) | 1 (≈ 1.01 µM) | 0.25 (≈ 0.253 µM) | 0.06 (≈ 0.0608 µM) | 0.13 (≈ 0.132 µM) | 8 (≈ 8.11 µM) | > 64 | 2 (≈ 2.03 µM) | > 64 | 8 (≈ 8.11 µM) | 0.13 (≈ 0.132 µM) | > 64 | > 64 | MIC (Streptococcus pneumoniae [21]): > 64 µg/mL; MIC (Streptococcus pneumoniae [22]): 0.13 µg/mL (≈ 0.132 µM); MIC (Staphylococcus aureus [23]): 0.5 µg/mL (≈ 0.507 µM); MIC (Streptococcus pneumoniae [24]): 8 µg/mL (≈ 8.11 µM); MIC (Staphylococcus aureus [25]): 0.25 µg/mL (≈ 0.253 µM) |
| CCOC(=O)[C@H]1[C@H](C)O[C@@H](O[C@H]2[C@H](N(C)C)[C@@H](O)[C@H](O[C@H]3[C@@H](CC=O)C[C@@H](C)[C@@H](O)CN(C)CC(/C=C/Cc4ccc5ncccc5c4)CCOC(=O)C[C@@H](OC(=O)CC)[C@@H]3OC)O[C@@H]2C)C[C@@]1(C)O (stereo not given in full) | 0.13 (≈ 0.132 µM) | 8 (≈ 8.11 µM) | 32 (≈ 32.4 µM) | 0.25 (≈ 0.253 µM) | 0.25 (≈ 0.253 µM) | 0.015 (≈ 0.0152 µM) | 8 (≈ 8.11 µM) | 1 (≈ 1.01 µM) | 0.25 (≈ 0.253 µM) | 0.03 (≈ 0.0304 µM) | 0.015 (≈ 0.0152 µM) | 0.03 (≈ 0.0304 µM) | 2 (≈ 2.03 µM) | > 128 | 1 (≈ 1.01 µM) | > 128 | 2 (≈ 2.03 µM) | 0.015 (≈ 0.0152 µM) | > 128 | > 128 | MIC (Streptococcus pneumoniae [21]): 128 µg/mL (≈ 130 µM); MIC (Streptococcus pneumoniae [22]): 0.015 µg/mL (≈ 0.0152 µM); MIC (Staphylococcus aureus [23]): 0.13 µg/mL (≈ 0.132 µM); MIC (Streptococcus pneumoniae [24]): 2 µg/mL (≈ 2.03 µM); MIC (Staphylococcus aureus [25]): 0.13 µg/mL (≈ 0.132 µM) |
